For data set [1], the system named is T. b. brucei bloodstream forms. In words: MitoTracker fluorescence microscopy. The class given is cell-based. Conditions: 24 h treatment; 4 and 5 at 40 nM final concentration. The essentials:
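Bloodstream-form T. b. brucei (NYsm strain) were exposed to test compound for 24 h, some at 40 nM final concentration. Cells were then incubated with the mitochondrial membrane potential-dependent dye MitoTracker, co-stained with DAPI and anti-ATOM40, and examined by fluorescence microscopy with DIC imaging. Untreated parasites were stained in parallel.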

For data set [2], the system named is T. b. brucei bloodstream forms. Nature of the data set: TMRE mitochondrial membrane potential assay. It counts as cell-based. The essentials:
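The mitochondrial membrane potential of bloodstream-form T. b. brucei (NYsm) was quantified with the potential-sensitive dye TMRE, before and after test compound treatment. TMRE fluorescence was expressed relative to control parasites. CCCP served as positive control.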

For data set [3], the system named is Leishmania donovani axenic amastigotes (strain MHOM/ET/67/L82). Nature of the data set: L. donovani axenic amastigotes resazurin assay. It counts as cell-based.
Data set [4] deals with Trypanosoma cruzi (Tulahuen strain C2C4). Nature of the data set: T. cruzi assay in L6 cells. The class given is cell-based. Conditions: read-out: T. cruzi; intracellular.
Data set [5] has as its system T. b. brucei 427 bloodstream forms. In words: T. b. brucei bloodstream form resazurin IC50 assay. The class given is cell-based. Conditions: read-out: activity on T. b. brucei; 72 h exposure.
Data set [6] deals with Leishmania donovani intracellular amastigotes. Nature of the data set: L. donovani intracellular amastigotes in macrophages. The class given is cell-based. Conditions: read-out: L. donovani. Macrophage, mouse peritoneal macrophages.
For data set [7] the following is noted: mice; cited from earlier work.
For the next data set, the system named is Plasmodium falciparum. Conditions: read-out: IC50 Plasmodium falciparum; cited from earlier work.
The next data set has as its system Trypanosoma brucei. Conditions: read-out: IC50 Trypanosoma brucei; cited from earlier work.
Data set [8] concerns T. brucei. Conditions: cited from earlier work.
In data set [9] the test system is T. brucei. Conditions: cited from earlier work. This is another data set of the same source.
In data set [10] the test system is bacteria, fungi, and cancer cells. Conditions: cited from earlier work.
The mark [11] stands for this setting: read-out: L. donovani. axenic amastigotes, range in parentheses.

Read-outs that look alike come from different tables or passages of the source. *1 amine or outer side, *2 acyl side, *3 side chain or, on linkers, in order; H or OH if unused. Where a SMILES comes first, the peptide text is derived from it. [ ]: non-standard residue; d: D form. The star is where a group is joined. X1 = CCC(=O)C[C@H](O)C[C@@H](C)C[C@H](N[*:1])C(=O)[*:2]; Hexenoyl(2E,4S-Me) = CC[C@H](C)/C=C/C(=O)*; Leu(3R-OH) = CC(C)[C@@H](O)[C@H](N)C(=O)O; NH((S)CH(Me)CH2NMe2) = C[C@@H](CN(C)C)N*; Pro(4S-Me) = C[C@@H]1CN[C@H](C(=O)O)C1; NH(1-CH2NMe2-cBu) = CN(C)CC1(N*)CCC1; Oxazole4CO(2-Me) = Cc1nc(C(=O)*)co1; hCha = N[C@@H](CCC1CCCCC1)C(=O)O; NMeL = CN[C@@H](CC(C)C)C(=O)O; Aib = CC(C)(N)C(=O)O; βAla = NCCC(=O)O

As to `Cc1nc(C(=O)N2CCC[C@H]2C(=O)N[C@@H](CCC2CCCCC2)C(=O)N[C@@H](CC(C)C)C(=O)NC(C)(C)C(=O)N[C@@H](CC(C)C)C(=O)N(C)[C@@H](CC(C)C)C(=O)NC(C)(C)C(=O)NC(C)(C)C(=O)NCCC(=O)NC2(CN(C)C)CCC2)co1` [Compound 3] ({Oxazole4CO(2-Me)}-P[hCha]L[Aib]L[NMeL][Aib][Aib][βAla]-{NH(1-CH2NMe2-cBu)}), the MitoTracker mitochondrial staining result in [1] is listed as “no changes”. In [2], the “TMRE fluorescence relative to control parasites” value was “no changes”. For the same compound, the IC50 in [3] (setting [11]) is 9260 nM; in data set [4] it was > 2000 nM.
As for `CCC(=O)C[C@H](O)C[C@@H](C)C[C@H](NC(=O)[C@@H]1C[C@H](C)CN1C(=O)/C=C/[C@@H](C)CC)C(=O)N[C@H](C(=O)NC(C)(C)C(=O)N[C@@H](CC(C)C)C(=O)N[C@@H](CC(C)C)C(=O)NC(C)(C)C(=O)NC(C)(C)C(=O)NCCC(=O)N[C@@H](C)CN(C)C)[C@H](O)C(C)C` [leucinostatin A (1 a), leucinostatin A] ({Hexenoyl(2E,4S-Me)}-[Pro(4S-Me)][X1][Leu(3R-OH)][Aib]LL[Aib][Aib][βAla]-{NH((S)CH(Me)CH2NMe2)}), the IC50 in data set [5] was 0.4 nM; in data set [3] (setting [11]) it was 1.05 nM; in data set [6] it was 9.8 nM; in [4], 23 nM; in the data set on Plasmodium falciparum, 0.4 to 0.9 nM; with Trypanosoma brucei, 2.8 nM. In [2], the “TMRE fluorescence relative to control parasites” value was “concentration‐dependent decrease”. The “ip LD50” value in data set [7] was 1.1 mg/kg.
`CCCCCCCCCCCCCCCCOP(=O)([O-])OCC[N+](C)(C)C` [miltefosine]: in data set [3] (Leishmania donovani, read-out: L. donovani. axenic amastigotes [nM]), the IC50 is 483 nM.
For the compound leucinostatin B [leucinostatin B (1 b)], the curative effect entry in the data set on T. brucei [8] (4×0.3 mg kg^−1 ip) and in the data set on T. brucei [8] (4×1.0 mg kg^−1 ip) was “curative effects” each time. Besides, the “mean duration of survival compared to untreated mice” value in the data set with T. brucei [9] (4×0.3 mg kg^−1 ip) is on record as “slightly increased”. Also, the mice cured entry is “no mice were cured” with T. brucei [9] (4×0.3 mg kg^−1 ip) and “one of 4 mice was cured” with T. brucei [9] (4×1.0 mg kg^−1 ip). Further, in the data set with T. brucei [9] (4×1.0 mg kg^−1 ip, untreated 11.3 days), the “mean duration of survival” value is listed as 28 days.
Take leucinostatin Y: the “activity compared with leucinostatin A” value in data set [10] is given as “far less active”.
